Where “and” joins values, the source holds several entries; their conditions need not be identical. Equal values may be shown once.
Test system: Fibroblast
Assay: Multiplex assay against human fibroblast
Type: toxicity, cell-based
Outline: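 Tubulin, mitochondrial-mass and membrane-permeability phenotypes are per cents of healthy-nucleus cells. Cells were gated by CellPathfinder machine learning into Hoechst high-intensity objects or normal cells, normal cells into healthy, pyknosed or fragmented nuclei, and pyknosed cells into mitotic or apoptotic. Before that, live cells stained at seeding with Hoechst33342, BioTracker Green Microtubule Cytoskeleton Dye, MitoTracker Red and Annexin V Alexa Fluor 680 were imaged on a CQ1 microscope at 37°C and 5% CO2 after compound addition.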

[1] = 12 h, 1 µM, compound concentration 1 uM
[2] = 12 h, 10 µM, compound concentration 10 uM
[3] = 24 h, 1 µM, compound concentration 1 uM
[4] = 24 h, 10 µM, compound concentration 10 uM
[5] = 48 h, 1 µM, compound concentration 1 uM
[6] = 48 h, 10 µM, compound concentration 10 uM

With `O=C(Nc1ccccc1Br)N[C@@H]1CCN(c2ccc(C(F)(F)F)cn2)C1` [SB-705498] the “Population Apoptotic (%)” value [1] was 20% and 15.79%, the “Population Healthy Nuclei (%)” value [1] was 43.71% and 74.07% and the “Population Hoechst High Intensity Objects (%)” value [1] was 0%. The “Population Membrane Permeable-Phenotype (%)” value [1] was 3.03% and 0%, the “Population Mitochondria Different-Phenotype (%)” value [1] was 12.12% and 8.57% and the “Population Mitotic Cells (%)” value [1] was 80% and 84.21%. For the same compound, the “Population Normal (%)” value [1] was 100%, the “Population Pyknosed Nuclei (%)” value [1] was 29.8% and 20.11% and the “Population Tubulin-Different-Phenotype (%)” value [1] was 33.33% and 14.29%. For the same compound, the “Total Cell Count” value [1] was 151 and 189, the “Population Apoptotic (%)” value [2] was 10.94% and 22.22% and the “Population Fragmented Nuclei (%)” value [2] was 10.95% and 8.47%. The “Population Healthy Nuclei (%)” value [2] was 57.21% and 76.27%, the “Population Hoechst High Intensity Objects (%)” value [2] was 0% and the “Population Membrane Permeable-Phenotype (%)” value [2] was 3.48% and 7.41%. For the same compound, the “Population Mitochondria Different-Phenotype (%)” value [2] was 15.65% and 15.56%, the “Population Mitotic Cells (%)” value [2] was 89.06% and 77.78% and the “Population Normal (%)” value [2] was 100%. For the same compound, the “Population Pyknosed Nuclei (%)” value [2] was 31.84% and 15.25%, the “Population Tubulin-Different-Phenotype (%)” value [2] was 15.65% and 42.22% and the “Total Cell Count” value [2] was 201 and 177. The “Population Apoptotic (%)” value [3] was 15.62% and 20%, the “Population Healthy Nuclei (%)” value [3] was 57.14% and 83% and the “Population Hoechst High Intensity Objects (%)” value [3] was 0%. For the same compound, the “Population Membrane Permeable-Phenotype (%)” value [3] was 3.12% and 1.81%, the “Population Mitochondria Different-Phenotype (%)” value [3] was 11.46% and 8.43% and the “Population Mitotic Cells (%)” value [3] was 84.38% and 80%. For the same compound, the “Population Normal (%)” value [3] was 100%, the “Population Pyknosed Nuclei (%)” value [3] was 19.05% and 12.5% and the “Population Tubulin-Different-Phenotype (%)” value [3] was 30.21% and 13.86%. For the same compound, the “Total Cell Count” value [3] was 168 and 200, the “Population Apoptotic (%)” value [4] was 18.03% and 12% and the “Population Fragmented Nuclei (%)” value [4] was 9.01% and 6.59%. The “Population Healthy Nuclei (%)” value [4] was 64.81% and 78.44%, the “Population Hoechst High Intensity Objects (%)” value [4] was 0% and the “Population Membrane Permeable-Phenotype (%)” value [4] was 5.3% and 5.34%. For the same compound, the “Population Mitochondria Different-Phenotype (%)” value [4] was 9.93% and 20.61%, the “Population Mitotic Cells (%)” value [4] was 81.97% and 88% and the “Population Normal (%)” value [4] was 100%. The “Population Pyknosed Nuclei (%)” value [4] was 26.18% and 14.97%, the “Population Tubulin-Different-Phenotype (%)” value [4] was 29.8% and 41.98% and the “Total Cell Count” value [4] was 233 and 167. The “Population Apoptotic (%)” value [5] was 25% and 18.18%, the “Population Fragmented Nuclei (%)” value [5] was 16.97% and 7.55% and the “Population Healthy Nuclei (%)” value [5] was 73.33% and 87.26%. For the same compound, the “Population Hoechst High Intensity Objects (%)” value [5] was 0%, the “Population Membrane Permeable-Phenotype (%)” value [5] was 3.31% and 0.54% and the “Population Mitochondria Different-Phenotype (%)” value [5] was 12.4% and 3.24%. For the same compound, the “Population Mitotic Cells (%)” value [5] was 75% and 81.82%, the “Population Normal (%)” value [5] was 100% and the “Population Pyknosed Nuclei (%)” value [5] was 9.7% and 5.19%. The “Population Tubulin-Different-Phenotype (%)” value [5] was 12.4% and 13.51%, the “Total Cell Count” value [5] was 165 and 212 and the “Population Apoptotic (%)” value [6] was 31.25% and 21.43%. The “Population Fragmented Nuclei (%)” value [6] was 9.02% and 8.28%, the “Population Healthy Nuclei (%)” value [6] was 84.43% and 83.43% and the “Population Hoechst High Intensity Objects (%)” value [6] was 0%. For the same compound, the “Population Membrane Permeable-Phenotype (%)” value [6] was 1.46% and 9.93%, the “Population Mitochondria Different-Phenotype (%)” value [6] was 12.62% and 5.67% and the “Population Mitotic Cells (%)” value [6] was 68.75% and 78.57%. For the same compound, the “Population Normal (%)” value [6] was 100%, the “Population Pyknosed Nuclei (%)” value [6] was 6.56% and 8.28% and the “Population Tubulin-Different-Phenotype (%)” value [6] was 17.48% and 42.55%. For the same compound, the “Total Cell Count” value [6] was 244 and 169.
